Measured values as given in ChEMBL document CHEMBL4725483, “Simultaneous Inhibition of SIRT2 Deacetylase and Defatty-Acylase Activities via a PROTAC Strategy” (ACS Med Chem Lett, 2020).
Active and inactive are the calls of the source. No cut-off for these calls is given here.

What was measured:
[1] = test system: MCF7; assay: Cytotoxicity against human MCF7 cells assessed as reduction in cell viability after 72 hrs; format: functional, cell-based
In short: (§1)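 Cells incubated with compound or thalidomide for 72 h; cell viability read out at the end of exposure.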

[2] = target: T1, Protein cereblon/NAD-dependent protein deacetylase sirtuin-1 (Homo sapiens) (UniProt Q96EB6+Q96SW2); assay: Protac activity at CRBN/SIRT1 in human HEK293T cells stably expressing flag-tagged K-Ras4a-G12V assessed as inhibition of SIRT2 defatty-acylation at 1 uM incubated for 48 hrs by immunoblot analysis; format: cell-based; details: HEK-293T
T1 sequence (Q96SW2 whole entry, looked up, one chain of several): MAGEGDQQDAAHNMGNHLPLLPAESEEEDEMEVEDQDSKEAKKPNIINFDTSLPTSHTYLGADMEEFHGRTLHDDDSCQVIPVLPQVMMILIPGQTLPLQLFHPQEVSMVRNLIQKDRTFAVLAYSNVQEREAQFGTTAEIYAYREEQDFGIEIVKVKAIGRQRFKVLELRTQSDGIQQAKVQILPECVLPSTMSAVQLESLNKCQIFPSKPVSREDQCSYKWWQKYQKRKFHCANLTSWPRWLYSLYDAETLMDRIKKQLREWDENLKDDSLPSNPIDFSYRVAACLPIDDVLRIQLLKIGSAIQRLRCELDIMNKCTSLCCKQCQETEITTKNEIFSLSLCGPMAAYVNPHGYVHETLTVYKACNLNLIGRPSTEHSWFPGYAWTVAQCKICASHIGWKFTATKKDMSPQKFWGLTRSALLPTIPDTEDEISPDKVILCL
In short: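 HEK 293T cells stably overexpressing Flag-tagged K-Ras4a-G12V (confirmed by pan-Ras blot) were exposed to 1 μM compound for 48 h. SIRT1, SIRT2 and SIRT3 levels were then read by immunoblot.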

[3] = target: T2, NAD-dependent protein deacetylase sirtuin-2 (Homo sapiens, UniProt Q8IXJ6); assay: Inhibition of human SIRT2 deacetylation activity using H3K9Ac as substrate in presence of NAD+ by HPLC analysis
T2 sequence (Q8IXJ6 whole entry): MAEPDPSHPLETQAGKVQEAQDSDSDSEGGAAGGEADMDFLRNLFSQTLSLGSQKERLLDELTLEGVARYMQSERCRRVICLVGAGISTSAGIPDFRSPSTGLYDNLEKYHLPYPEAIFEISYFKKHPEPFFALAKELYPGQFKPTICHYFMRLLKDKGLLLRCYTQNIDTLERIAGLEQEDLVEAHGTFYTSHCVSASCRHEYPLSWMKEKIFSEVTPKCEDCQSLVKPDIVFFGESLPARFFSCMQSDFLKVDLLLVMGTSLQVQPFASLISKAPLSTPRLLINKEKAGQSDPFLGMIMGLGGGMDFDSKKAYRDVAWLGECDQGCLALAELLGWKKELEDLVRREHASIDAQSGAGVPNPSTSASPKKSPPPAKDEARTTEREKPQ

[4] = target: T3, NAD-dependent protein deacetylase sirtuin-1 (Homo sapiens, UniProt Q96EB6); assay: Inhibition of human SIRT1 deacetylation activity using H3K9Ac as substrate preincubated for 15 mins in presence of NAD+ followed by substrate addition by HPLC analysis
T3 sequence (Q96EB6 whole entry): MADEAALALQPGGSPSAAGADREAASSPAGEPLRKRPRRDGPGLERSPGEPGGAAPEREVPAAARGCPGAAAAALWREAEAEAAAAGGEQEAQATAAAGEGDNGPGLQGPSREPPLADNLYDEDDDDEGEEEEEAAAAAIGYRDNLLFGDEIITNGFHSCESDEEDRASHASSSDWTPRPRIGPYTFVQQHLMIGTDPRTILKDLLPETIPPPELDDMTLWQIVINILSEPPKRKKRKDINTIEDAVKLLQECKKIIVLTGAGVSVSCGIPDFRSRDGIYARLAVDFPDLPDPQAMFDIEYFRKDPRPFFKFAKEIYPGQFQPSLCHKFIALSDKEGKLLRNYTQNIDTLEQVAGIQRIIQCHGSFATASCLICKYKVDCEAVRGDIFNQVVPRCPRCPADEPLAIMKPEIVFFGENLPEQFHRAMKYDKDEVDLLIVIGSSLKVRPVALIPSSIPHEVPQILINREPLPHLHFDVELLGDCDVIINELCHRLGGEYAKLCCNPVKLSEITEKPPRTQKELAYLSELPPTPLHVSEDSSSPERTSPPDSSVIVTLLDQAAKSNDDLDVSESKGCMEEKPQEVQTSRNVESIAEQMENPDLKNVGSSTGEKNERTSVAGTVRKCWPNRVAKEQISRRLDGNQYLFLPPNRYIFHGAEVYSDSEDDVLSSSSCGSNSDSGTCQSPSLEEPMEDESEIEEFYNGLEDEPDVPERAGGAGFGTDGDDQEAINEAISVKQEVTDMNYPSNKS
In short: (§2)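 In vitro sirtuin reaction mixture with compound at a range of concentrations. Compound was preincubated with NAD+ and the enzyme before the substrate peptide was added. IC50 taken from the concentration series.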

[5] = target: T4, Protein cereblon/NAD-dependent protein deacetylase sirtuin-2 (Homo sapiens) (UniProt Q8IXJ6+Q96SW2); assay: Protac activity at CRBN/SIRT2 in human BT549 cells assessed as SIRT2 degradation at 5 to 10 uM after 48 hrs by immunoblot analysis; format: cell-based; details: BT-549, dose microM 5-10, time 48.0 hrs
T4 sequence (Q96SW2 whole entry, looked up, one chain of several): as the sequence (Q96SW2 whole entry, looked up, one chain of several) above
In short: (§3)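 Cells exposed to compound at the indicated concentrations for 48 h. SIRT1, SIRT2 and SIRT3 levels were read by immunoblot.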

[6] = test system: MCF7; assay: Cytotoxicity against human MCF7 cells assessed as reduction in cell viability at 1 uM after 72 hrs; format: functional, cell-based
[7] = target: NAD-dependent protein deacylase sirtuin-6 (Homo sapiens, UniProt Q8N6T7); assay: Inhibition of human SIRT6 deacetylation activity using H3K9Ac as substrate preincubated for 15 mins in presence of NAD+ followed by substrate addition by HPLC analysis; in short: as §2
Sequence of NAD-dependent protein deacylase sirtuin-6 (Q8N6T7 whole entry): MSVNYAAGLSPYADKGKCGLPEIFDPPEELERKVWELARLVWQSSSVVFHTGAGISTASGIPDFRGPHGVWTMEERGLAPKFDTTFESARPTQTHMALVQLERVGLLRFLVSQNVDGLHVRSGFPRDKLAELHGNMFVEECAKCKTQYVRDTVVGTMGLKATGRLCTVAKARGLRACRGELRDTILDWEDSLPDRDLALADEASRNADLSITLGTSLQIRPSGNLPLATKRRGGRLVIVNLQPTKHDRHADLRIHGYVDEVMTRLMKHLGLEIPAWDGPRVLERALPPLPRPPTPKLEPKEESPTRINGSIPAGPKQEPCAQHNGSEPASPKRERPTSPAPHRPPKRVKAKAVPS

[8] = target: T1, Protein cereblon/NAD-dependent protein deacetylase sirtuin-1 (Homo sapiens); assay: Protac activity at CRBN/SIRT1 in human HEK293T cells assessed as abundance ratio at 5 uM incubated for 16 hrs by TMT global proteomics assay relative to DMSO; format: cell-based; details: HEK-293T
In short: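 HEK 293T cells given 5 μM compound for 16 h. Global proteomics used Tandem Mass Tag labelling, and each sirtuin's abundance is given as a ratio of treated to DMSO-treated cells.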

[9] = target: T4, Protein cereblon/NAD-dependent protein deacetylase sirtuin-2 (Homo sapiens); assay: Protac activity at CRBN/SIRT2 in human MCF7 cells assessed as SIRT2 degradation at 5 to 10 uM after 48 hrs by immunoblot analysis; format: cell-based; details: dose microM 5-10, time 48.0 hrs; in short: as §3
[10] = target: T4, Protein cereblon/NAD-dependent protein deacetylase sirtuin-2 (Homo sapiens); assay: Protac activity at CRBN/SIRT2 in human MCF7 cells assessed as inhibition of SIRT2 deacetylation by measuring increase in acetylated-alpha tubulin level at 10 uM measured after 12 hrs by DAPI staining based immunofluorescence microscopic analysis; format: cell-based
In short: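 MCF7 cells treated for 12 h with 5 or 10 μM, DMSO as control. Acetyl-α-tubulin (K40) was imaged by immunofluorescence, and fluorescence intensity was quantified and normalized to vehicle.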

[11] = test system: MDA-MB-231; assay: Cytotoxicity against human MDA-MB-231 cells assessed as reduction in cell viability after 72 hrs; format: functional, cell-based; in short: as §1
[12] = target: T4, Protein cereblon/NAD-dependent protein deacetylase sirtuin-2 (Homo sapiens); assay: Protac activity at CRBN/SIRT2 in human HEK293T cells assessed as abundance ratio at 5 uM incubated for 16 hrs by TMT global proteomics assay relative to DMSO; format: cell-based; details: HEK-293T
In short: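 HEK 293T cells were treated for 16 h. Global proteome was quantified by Tandem Mass Tag labelling. The abundance ratio of each sirtuin was taken against DMSO-treated cells.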

In the case of CCCCCCCCCCCCCC(=S)NCCCC[C@H](NC(=O)CCOCCOCCOCCOCCNc1cccc2c1C(=O)N(C1CCC(=O)NC1=O)C2=O)C(=O)Nc1ccccc1 (some centres not stated), the Activity [1] is reported as “Active”, the Activity [2] is reported as “inactive” and the IC50 [3] is reported as 0.093 µM. For the same compound, the IC50 [4] was 41 µM, the Activity [5] was “Active” and the Activity [6] was “inactive”. For the same compound, the IC50 [7] was over 83 µM, the Activity [8] was “inactive” and the Activity [9] was “Active”. The Activity [10] was “Active”, the Activity [11] was “Active” and the Ratio [12] was 0.36.
